Sampled rows, rich in hits. Any-hit rate of the full collection: about 2.9%.
MEKK2wt PB1 HTS – raises or lowers MEK5 binding to wildtype human MEKK2 PB1 domain | binding response (% of control), % at 10 µM | 290,000 tested, 1.1% active | bead flow cytometry, Alexa488-MEK5 binding to MEKK2 WT; actives lie on both sides | Q9Y2U5; in the data active means binding response below about 67% or above about 130%
Apaf1 inhib – human Apaf-1 inhibition; O14727; reconstituted apoptosome caspase-3 activity, DEVD-Rh110 fluorescence; inhibition, % at 20 µM; 330,000 tested, 0.71% active; active means inhibition of at least 40% at 20 µM
Target sequence (O14727 whole entry, looked up): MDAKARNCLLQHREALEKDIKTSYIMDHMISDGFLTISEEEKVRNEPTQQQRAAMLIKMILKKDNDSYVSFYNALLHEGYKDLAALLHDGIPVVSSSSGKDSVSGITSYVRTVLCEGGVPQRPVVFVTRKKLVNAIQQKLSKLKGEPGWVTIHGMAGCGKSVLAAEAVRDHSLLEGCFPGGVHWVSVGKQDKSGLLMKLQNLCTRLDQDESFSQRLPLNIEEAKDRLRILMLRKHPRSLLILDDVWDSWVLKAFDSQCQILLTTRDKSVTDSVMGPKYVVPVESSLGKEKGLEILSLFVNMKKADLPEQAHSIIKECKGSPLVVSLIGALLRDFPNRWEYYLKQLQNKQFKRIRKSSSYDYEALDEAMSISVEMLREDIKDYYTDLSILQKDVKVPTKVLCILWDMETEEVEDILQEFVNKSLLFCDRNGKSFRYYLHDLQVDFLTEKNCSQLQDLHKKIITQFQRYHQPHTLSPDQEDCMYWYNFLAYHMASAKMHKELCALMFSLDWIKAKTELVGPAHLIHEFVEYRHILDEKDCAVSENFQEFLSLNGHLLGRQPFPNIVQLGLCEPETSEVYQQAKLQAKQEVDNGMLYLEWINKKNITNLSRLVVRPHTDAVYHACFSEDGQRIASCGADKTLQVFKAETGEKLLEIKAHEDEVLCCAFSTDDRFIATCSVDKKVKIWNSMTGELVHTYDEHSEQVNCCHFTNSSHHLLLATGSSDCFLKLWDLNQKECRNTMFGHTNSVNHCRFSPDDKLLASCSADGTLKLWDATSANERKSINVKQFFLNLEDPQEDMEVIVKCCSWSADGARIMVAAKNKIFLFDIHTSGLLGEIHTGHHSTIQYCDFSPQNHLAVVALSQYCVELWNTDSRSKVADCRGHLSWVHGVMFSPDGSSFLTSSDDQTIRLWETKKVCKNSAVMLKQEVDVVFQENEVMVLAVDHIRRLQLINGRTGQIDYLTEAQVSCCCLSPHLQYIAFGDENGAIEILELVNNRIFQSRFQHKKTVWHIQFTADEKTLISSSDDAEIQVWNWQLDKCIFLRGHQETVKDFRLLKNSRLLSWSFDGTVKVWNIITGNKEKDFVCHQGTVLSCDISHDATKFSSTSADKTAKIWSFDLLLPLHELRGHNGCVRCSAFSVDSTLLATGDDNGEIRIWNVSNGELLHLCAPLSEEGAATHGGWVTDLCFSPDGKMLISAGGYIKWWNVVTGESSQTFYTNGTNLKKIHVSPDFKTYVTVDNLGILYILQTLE
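Material: biochemical Apaf-1 apoptosome reconstitution. Medium: Hepes buffer, pH 7.5. Also added: cytochrome c activation, bis-DEVD rhodamine 110 substrate. Timing: 30 min compound preincubation, 50 min activation, room temperature. Measured by: rhodamine 110 fluorescence at Ex 480/Em 540 nm.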
MEKK2mut PB1 HTS – signal of MEK5 binding to mutant human MEKK2 PB1 domain; bead flow cytometry, Alexa488-MEK5 binding to MEKK2 mutant; percent response, % at 10 µM; 290,000 tested, 0.35% active; AID 1530; in the data active means percent response above about 24%, passing the limit was not always enough
MEKK3 PB1 HTS – raises or lowers MEK5 binding to the human MEKK3 PB1 domain; Q99759; AID 1529; 290,000 tested, 1.4% active; bead-based flow cytometry, Alexa488-MEK5 binding to MEKK3; actives lie on both sides; 0 = blocked by unlabeled MEK5, 100 = vehicle; binding response (% of control), % at 10 µM;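 active means binding response more than 3 SD above or below the average of its plate-row segment, actives on both sides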;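 further: Alexa488 bead fluorescence after subtracting the streptavidin-only scavenger bead signal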
UBC13 polyUb – blocks human UBC13 polyubiquitin chain formation | P61088 | TR-FRET | inhibition, % at 20 µM | 330,000 tested, 0.47% active; in the data active means inhibition above about 45%, passing the limit was not always enough
Apaf-1 inh conf – confirmation of Apaf-1 inhibitors. shares compounds with Apaf1 inhib. reconstituted apoptosome, caspase-3 DEVD-Rh110 fluorescence. inhibition, % at 20 µM. 1,800 tested, 25% active. AID 504614;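 active means mean inhibition of at least 40% at 20 µM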
Rh110 interf inh – counter-screen for Apaf-1 inhibitors: fluorescence interference | AID 504615 | 1,800 tested, under 10 active | Rh110 fluorescence interference, quenched caspase reaction | shares compounds with Apaf1 inhib | activation (fluorescence interference), % at 20 µM;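 active means signal rise of 40% or more at 20 µM, treated as a fluorescence artifact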
Fluor interf inh – shows fluorescence interference in the Apaf-1 inhibitor assay format | shares compounds with Apaf1 inhib | fluorescence interference counterscreen, Apaf-1 assay format | IC50, µM | 460 tested, under 10 active | AID 588538; call rule not given here
Of the large screens only hits and unclear results are named; the others gave an inactive call (follow-up assays come after a bar, where shown); ! = not active in a repeat.

CC(=O)C1=C(O)C(=O)N(CCc2c[nH]c3ccccc23)C1c1ccco1 (centres undefined)	Apaf1 inhib 43 | Apaf-1 inh conf inactive | Rh110 interf inh inactive
NC(=O)CC(NSc1ccccc1[N+](=O)[O-])C(=O)O (centres undefined)	none
CC(=O)N1CCOc2ccc(S(=O)(=O)N(C)c3ccc(C)cc3)cc21	Apaf1 inhib 40 | Apaf-1 inh conf inactive | Rh110 interf inh inactive
CC(C)NC[C@@H](O)c1ccc(O)c(O)c1	Apaf1 inhib 42.7 | Apaf-1 inh conf inactive | Rh110 interf inh inactive
O=C(CCc1ccccc1)NNc1cc(N2CCCCC2)nc(N2CCCCC2)n1	Apaf1 inhib 60.4 | Apaf-1 inh conf 44.5 | Rh110 interf inh inactive | Fluor interf inh inactive
Cc1onc(-c2ccccc2Cl)c1C(=O)N[C@@H](C)c1ccccc1	none (no result: MEKK2wt PB1 HTS, MEKK2mut PB1 HTS, MEKK3 PB1 HTS)
CC[n+]1c(/C=C/Nc2ccccc2)sc2ccccc21	none
COc1ccc(CC(=O)N(C)CC(=O)Nc2c(C)cccc2C)cc1S(=O)(=O)N1CCOCC1	Apaf1 inhib 60 (no result: MEKK2wt PB1 HTS, MEKK2mut PB1 HTS, MEKK3 PB1 HTS) | Apaf-1 inh conf inactive | Rh110 interf inh inactive
CCO[C@H]1OC(C(=O)N2CCOCC2)=C[C@@H](C2CC2)[C@@H]1CCCO	none
CC(C)(C)c1ccc(C(=O)NNc2cc(N3CCCCC3)nc(N3CCCCC3)n2)cc1	Apaf1 inhib 73.4 | Apaf-1 inh conf 43.5 | Rh110 interf inh inactive | Fluor interf inh inactive
O=C1Nc2ccccc2Nc2ccc([N+](=O)[O-])cc21	Apaf1 inhib 43.0 | Apaf-1 inh conf inactive | Rh110 interf inh inactive
Fc1ccc(-c2nnc3ccc(N4CCc5ccccc5C4)nn23)cc1	none
Cc1oc2c(c1C(=O)N1CCC(C)CC1)C(=O)c1ccccc1C2=O	Apaf1 inhib 42 | Apaf-1 inh conf inactive | Rh110 interf inh inactive
Cc1cc(C)c2sc(N(CCN(C)C)C(=O)CCS(=O)(=O)c3ccccc3)nc2c1	Apaf1 inhib 52.5 | Apaf-1 inh conf inactive | Rh110 interf inh inactive
COC1=C(Nc2ccccc2)C(=O)c2ccccc2C1=O	Apaf1 inhib 61 | Apaf-1 inh conf inactive | Rh110 interf inh inactive
O=S(=O)(CCN1C=CC(C(F)(F)F)=NCC1)c1ccc(Cl)cc1Cl	none
CN(C)CCN(C(=O)c1ccc(S(=O)(=O)N(C)c2ccccc2)cc1)c1nc2ccc(Cl)cc2s1	none
O=C(Cc1cc(=O)[nH][nH]1)N/N=C/C(Cl)=C/c1ccccc1	Apaf1 inhib 49! | Apaf-1 inh conf inactive | Rh110 interf inh inactive
Fc1ccccc1CSc1ccc(-c2ccco2)nn1	none
COc1cc(C(=O)OCC(=O)NC2CCCCC2)cc(OC)c1OC	none (no result: MEKK2wt PB1 HTS, MEKK2mut PB1 HTS, MEKK3 PB1 HTS)
Cc1c(C(=O)N(CCc2ccccc2)Cc2ccccc2)cccc1[N+](=O)[O-]	Apaf1 inhib 41.3 | Apaf-1 inh conf inactive | Rh110 interf inh inactive
O=S(=O)(c1ccc(Br)cc1)N1CCN(c2ccc3nnc(-c4ccccc4)n3n2)CC1	Apaf1 inhib 41 | Apaf-1 inh conf 55 | Rh110 interf inh inactive | Fluor interf inh inactive
CCCCC[n+]1ccn(C2=C([O-])c3ccccc3C(=O)/C2=N\S(=O)(=O)c2ccccc2)c1	Apaf1 inhib 52.9 | Apaf-1 inh conf 62.5 | Rh110 interf inh inactive | Fluor interf inh inactive
Cn1c(SCC(=O)n2c3c(c4ccccc42)CCCC3)nnc1-c1ccccc1	Apaf1 inhib 43.2 | Apaf-1 inh conf inactive | Rh110 interf inh inactive
CC1=NN(c2ccc(C(=O)O)cc2)C(=O)/C1=C\c1ccc(OC(=O)c2cccs2)cc1	Apaf1 inhib 75.3 | Apaf-1 inh conf inactive | Rh110 interf inh inactive
CCN(CC)C(=O)C(=O)N/N=C/c1ccc(C(=O)OC)cc1	none
COc1cc(OC)c(C(=O)OCC(=O)NCCc2ccccc2)cc1OC	none
CN1CCCN(C(=O)CSc2ccccc2)CC1	none
COc1cc(-c2c(C#N)c(=O)[nH]c3c2c(C)nn3-c2ccccc2)ccc1O	Apaf1 inhib 42.1 | Apaf-1 inh conf 43.3 | Rh110 interf inh inactive | Fluor interf inh inactive
CC1CCCC(NC(=O)CSc2ccc(F)cc2)C1C (centres undefined)	none
O=C(OCC(=O)N1CCN(c2ccccc2)CC1)c1ncc(Cl)c(Cl)c1Cl	none (no result: MEKK2wt PB1 HTS, MEKK2mut PB1 HTS, MEKK3 PB1 HTS)
CSc1ccc(/C=N/NC(=O)CNc2ccc3ccccc3c2)cc1	none
Cc1cc2ccccc2n1CCNC(=O)C1CCCCC1	Apaf1 inhib 44 | Apaf-1 inh conf inactive | Rh110 interf inh inactive
COc1ccc(C(c2c(C)[nH]n(-c3ccccc3)c2=O)c2c(C)[nH]n(-c3ccccc3)c2=O)cc1OC	Apaf1 inhib 97.4 | Apaf-1 inh conf inactive | Rh110 interf inh inactive
COCCN1C=C2C(=O)C(C)(OC(=O)CCC(=O)OC)C(=O)C(Br)=C2C=C1c1ccc(OC)cc1 (centres undefined)	Apaf1 inhib 77.1 | Apaf-1 inh conf 84.1 | Rh110 interf inh inactive
O=C1OC(=O)c2cc([N+](=O)[O-])ccc21	none (no result: MEKK2wt PB1 HTS, MEKK2mut PB1 HTS, MEKK3 PB1 HTS)
COc1ccc(OC)c(NC(=O)C2CC(C)=C(C)CC2C(=O)O)c1 (centres undefined)	none
CCO[C@@H]1OC(C(=O)N2CCN(Cc3ccc4c(c3)OCO4)CC2)=C[C@H](c2ccc(C(F)(F)F)cc2)[C@H]1CCCO	Apaf1 inhib 41.8 | Apaf-1 inh conf inactive | Rh110 interf inh inactive
CC(=O)c1ccc2c(c1)C1C=CCC1C(c1ccncc1)N2 (centres undefined)	Apaf1 inhib 59.6 | Apaf-1 inh conf inactive | Rh110 interf inh inactive
Cc1ccc(C(C[N+](=O)[O-])c2c(C)[nH]n(-c3ccccc3)c2=O)cc1 (centres undefined)	Apaf1 inhib 93.4 | Apaf-1 inh conf 44.4 | Rh110 interf inh inactive | Fluor interf inh inactive
COc1ccc2nc(-c3ccco3)c(-c3ccco3)nc2c1	none
CCOC(=O)C1=C(CN2CCN(c3ccc(F)cc3)CC2)NC(=O)NC1c1cccs1 (centres undefined)	Apaf1 inhib 41.2 | Apaf-1 inh conf inactive | Rh110 interf inh inactive
CC(C)(C)NC(=O)CN1CCN(C(=O)CCl)CC1	none

Assay outcomes: PubChem, several laboratories
